# The source made the active and inactive calls. No cut-off for these calls is given here.
# What was measured:
# [1] = Drug metabolism in human liver microsomes assessed as retention time of 5-(2-((4-(hydroxymethyl)phenyl)amino)thiazol-4-yl)-N-(pyridin-2-yl)isoxazole-3-carboxamide at 250 nM by HPLC-MS/MS analysis; assay type: ADME, Microsome; details: 0.25 µM
# In short: (§1)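 Spiking: 10 μL HLM incubate was diluted with 90 μL ACN alone or with 250 nM of each synthetic hydroxylated standard in ACN. After centrifugation, HPLC-MS/MS retention times were compared for co-elution with the metabolites.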
# Mycobacterium marinum [2] = assay: Antitubercular activity against Mycobacterium marinum ATCC BAA-535 assessed as inhibition of bacterial growth measured after 3 weeks by broth microdilution method; assay type: functional; details: ATCC BAA-535, 504 h
# [3] = Drug metabolism in human liver microsomes assessed as 5-(2-((4-(hydroxymethyl)phenyl)amino)thiazol-4-yl)-N-(pyridin-2-yl)isoxazole-3-carboxamide formation at 100 uM measured after 180 mins by HR-MS analysis; assay type: ADME, Microsome; details: 3 h
# In short: (§2)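 Metabolite ID: test compound at 100 μM initial concentration in pooled HLM incubates. Aliquots were taken at start and after 180 min, quenched with ACN, centrifuged and analysed by full-scan LC-HR-MS (Orbitrap, ESI+ and ESI−, resolution 15000). Data-dependent CID MS/MS was acquired at 30–35 V.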
# [4] = Drug metabolism in human liver microsomes assessed as retention time of metabolite with molecular mass [M+30] at 250 nM by HPLC-MS/MS analysis; assay type: ADME, Microsome; details: 0.25 µM
# [5] = test system: Mycobacterium tuberculosis; assay: Antitubercular activity against Mycobacterium tuberculosis H37Rv assessed as inhibition of bacterial growth incubated for 7 days by REMA method; assay type: functional; details: Mycobacterium tuberculosis, H37Rv, 168 h; time 7 day; read-out: MIC90
# [6] = Drug metabolism in human liver microsomes assessed as 5-(2-((3-hydroxy-4-methylphenyl)amino)thiazol-4-yl)-N-(pyridin-2-yl)isoxazole-3-carboxamide formation at 100 uM measured after 180 mins by HR-MS analysis; assay type: ADME, Microsome; details: 3 h; in short: as §2
# [7] = Cytotoxicity against human THP-1 cells assessed as reduction in cell viability measured after 72 hrs by MTT assay; assay type: toxicity, cell-based
# In short: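 THP-1 monocytes were differentiated to macrophages with PMA 100 ng/mL for 72 h. They were then exposed to compounds at 1, 10, 50 and 100 μM for 72 h, each tested twice. MTT at 1 mg/mL in RPMI with 5% FBS was added for 2 h at 37 °C; formazan was dissolved in DMSO and read at 570 nm. Viability is given as % of control; IC50 from non-linear regression.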
# [8] = Drug metabolism in human liver microsomes assessed as retention time of 5-(2-((3-hydroxy-4-methylphenyl)amino)thiazol-4-yl)-N-(pyridin-2-yl)isoxazole-3-carboxamide at 250 nM by HPLC-MS/MS analysis; assay type: ADME, Microsome; details: 0.25 µM; in short: as §1
# [9] = Half life in human liver microsomes at 1 uM preincubated with NADP+ for 5 mins prior to compound addition by HPLC-MRM-MS analysis; assay type: ADME, Microsome
# In short: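 Pooled HLM at 1 mg/mL protein in 100 mM PBS pH 7.4 with an NADPH-regenerating mix: G6P 10 mM, NADP+ 2 mM, MgCl2 5 mM, G6PDH 1.5 U/mL (stock concentrations). Pre-incubated 5 min at 37 °C, then compound added to 1 μM final (1% DMSO).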
# [10] = Toxicity in Zebrafish infected with Mycobacterium marinum assessed as enlarged yolk sac area at 6 to 8 ng. iv; set-up: species or system Danio rerio; details: in vivo, dose 6-8 ng
# [11] = Drug metabolism in human liver microsomes assessed as retention time of 5-(2-((3-hydroxy-4-methylphenyl)amino)thiazol-4-yl)-N-phenylisoxazole-3-carboxamide at 250 nM by HPLC-MS/MS analysis; assay type: ADME, Microsome; details: 0.25 µM; in short: as §1
# [12] = Drug metabolism in human liver microsomes assessed as 5-(2-((3-hydroxy-4-methylphenyl)amino)thiazol-4-yl)-N-phenylisoxazole-3-carboxamide formation at 100 uM measured after 180 mins by HR-MS analysis; assay type: ADME, Microsome; details: 3 h; in short: as §2
# [13] = Drug metabolism in human liver microsomes assessed as retention time of 5-(2-((4-(hydroxymethyl)phenyl)amino)thiazol-4-yl)-N-phenylisoxazole-3-carboxamide at 250 nM by HPLC-MS/MS analysis; assay type: ADME, Microsome; details: 0.25 µM; in short: as §1
# [14] = Drug metabolism in human liver microsomes assessed as 5-(2-((4-(hydroxymethyl)phenyl)amino)thiazol-4-yl)-N-phenylisoxazole-3-carboxamide formation at 100 uM measured after 180 mins by HR-MS analysis; assay type: ADME, Microsome; details: 3 h; in short: as §2
# [15] = Toxicity in Zebrafish infected with Mycobacterium marinum assessed as enlarged heart at 6 to 8 ng. iv; set-up: species or system Danio rerio; details: in vivo, dose 6-8 ng
# Mycobacterium marinum [16] = assay: Antitubercular activity against mCherry-labeled Mycobacterium marinum infected in Zebra fish larvae assessed as reduction in granuloma formation at 6 to 8 ng, iv; assay type: functional, organism-based; details: dose 6-8 ng
SMILES,Retention_time [1],MIC90 (Mycobacterium marinum [2]),Drug metabolism [3],Retention_time [4],MIC90 [5],Drug metabolism [6],IC50 at 72 h [7],Retention_time [8],t1/2 [9],Activity [10],Retention_time [11],Drug metabolism [12],Retention_time [13],Drug metabolism [14],Activity [15],Activity (Mycobacterium marinum [16])
Cc1ccc(Nc2nc(-c3cc(C(=O)Nc4ccccn4)no3)cs2)cc1,21.01 min,0.5 µg/mL,Metabolite_Detected,21.97 min,0.5 µg/mL,Metabolite_Detected,22 µg/mL,23.73 min,16 min,,,,,,,
Cc1ccc(Nc2nc(-c3cc(C(=O)Nc4ccccc4)no3)cs2)cc1,,0.5 µg/mL,,23.65 min,1 µg/mL,,88 µg/mL,,35 min,Toxic,25.44 min,Metabolite_Detected,22.95 min,Metabolite_Detected,Toxic,Active

# From ChEMBL document CHEMBL5335768, “Expanding the knowledge around antitubercular 5-(2-aminothiazol-4-yl)isoxazole-3-carboxamides: Hit-to-lead optimization and release of a novel antitubercular chemotype via scaffold derivatization” (Eur J Med Chem, 2023)
